In ChEMBL document CHEMBL4477203 (J Med Chem, 2016):
Numbered stars: 1 amine (or outer) side, 2 acyl side, 3 side chain; on linkers, the order of the positions; unused ones are H or OH. Bridge positions count the residues as written; N and C are the ends. Peptide text beside a SMILES is read from it. I, II: the chains in the order shown. Suberoyl = O=C(CCCCCCC(=O)[*:2])[*:1]

What was measured:
[1] = target: T1, Neuropeptide Y receptor type 4 (Homo sapiens, UniProt P50391); assay: Agonist activity at human NPY Y4 receptor expressed in CHO cells co-expressing Gqi5-mtAEQ assessed as induction of calcium mobilization by aequorin luminescence assay; type: functional, cell-based
Outline: (§1)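 Luminescence was integrated as area under the curve and normalized to the response to 1 µM PP. Data are means ± SEM of at least 3 independent experiments, each run in triplicate.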

[2] = target: T1, Neuropeptide Y receptor type 4; assay: Intrinsic activity at human NPY Y4 receptor expressed in CHO cells co-expressing Gqi5-mtAEQ assessed as induction of calcium mobilization by aequorin luminescence assay relative to pancreatic polypeptide; type: functional, cell-based; outline: as §1
[3] = target: T1, Neuropeptide Y receptor type 4; assay: Agonist activity at human NPY Y4 receptor expressed in HEK293 cells co-expressing CRE-Luc gene assessed as inhibition of forskolin stimulated luciferase activity after 4.5 hrs by luminescence assay; type: functional, cell-based
Outline: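 HEK293 cells stably co-transfected with a CRE-controlled firefly luciferase reporter and hY4R, tested in phenol-red-free DMEM, pH 7.4. The maximal inhibition by PP was set to 0% activity (α = 1.0). Data are means ± SEM of at least 3 experiments in triplicate.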

[4] = target: T1, Neuropeptide Y receptor type 4; assay: Intrinsic activity at human NPY Y4 receptor expressed in HEK293 cells co-expressing CRE-Luc gene assessed as inhibition of forskolin stimulated luciferase activity after 4.5 hrs by luminescence assay relative to pancreatic polypeptide; type: functional, cell-based
Outline: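 HEK293 cells stably co-transfected with a CRE-controlled firefly luciferase reporter and hY4R, tested in phenol-red-free DMEM, pH 7.4. […] The maximal inhibition by PP was set to 0% activity (α = 1.0). Data are means ± SEM of at least 3 experiments in triplicate.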

[5] = target: T2, Neuropeptide Y receptor type 1 (Homo sapiens, UniProt P25929); assay: Displacement of [3H]UR-MK136 from human NPY Y1 receptor expressed in human MCF7 cells by liquid scintillation counting; type: cell-based
T2 sequence (P25929 whole entry): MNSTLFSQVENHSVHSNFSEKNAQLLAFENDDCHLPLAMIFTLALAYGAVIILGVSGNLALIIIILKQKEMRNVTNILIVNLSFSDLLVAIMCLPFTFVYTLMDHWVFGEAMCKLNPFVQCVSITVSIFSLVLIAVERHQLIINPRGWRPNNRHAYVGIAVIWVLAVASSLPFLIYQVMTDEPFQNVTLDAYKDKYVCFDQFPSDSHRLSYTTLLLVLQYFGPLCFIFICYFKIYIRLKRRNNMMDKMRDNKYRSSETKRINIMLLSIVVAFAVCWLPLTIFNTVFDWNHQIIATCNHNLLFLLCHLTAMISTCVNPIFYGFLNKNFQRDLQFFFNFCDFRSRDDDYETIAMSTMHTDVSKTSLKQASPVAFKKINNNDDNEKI

[6] = target: T3, Neuropeptide Y receptor type 2 (Homo sapiens, UniProt P49146); assay: Displacement of [3H]propionyl-pNPY from human NPY Y2 receptor expressed in CHO cells co-expressing Gqi5-mtAEQ after 90 mins by liquid scintillation counting; type: cell-based
T3 sequence (P49146 whole entry): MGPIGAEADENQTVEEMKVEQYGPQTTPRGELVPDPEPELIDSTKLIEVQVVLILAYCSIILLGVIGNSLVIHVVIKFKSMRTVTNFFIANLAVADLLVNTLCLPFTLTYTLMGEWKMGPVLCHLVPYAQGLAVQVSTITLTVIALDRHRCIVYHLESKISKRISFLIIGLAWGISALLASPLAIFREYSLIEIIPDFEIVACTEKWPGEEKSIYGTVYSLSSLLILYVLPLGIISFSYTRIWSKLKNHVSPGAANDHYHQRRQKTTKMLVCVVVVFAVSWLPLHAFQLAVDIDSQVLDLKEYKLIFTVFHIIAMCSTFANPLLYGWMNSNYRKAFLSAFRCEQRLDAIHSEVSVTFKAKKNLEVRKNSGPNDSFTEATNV
Outline: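 Adherent CHO-hY2R-Gqi5-mtAEQ cells in buffer I with 1% BSA and 0.1 mg/mL bacitracin at 22 °C. […] Incubation was 90 min, followed by two ice-cold washes, lysis and scintillation counting.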

[7] = target: T1, Neuropeptide Y receptor type 4; assay: Displacement of [3H](2R,7R)-10 from human NPY Y4 receptor expressed in CHO cells co-expressing Gqi5-mtAEQ after 90 mins in presence of sodium-free HEPES buffer by liquid scintillation counting; type: cell-based
[8] = target: T1, Neuropeptide Y receptor type 4; assay: Displacement of [3H](2R,7R)-10 from human NPY Y4 receptor expressed in CHO cells co-expressing Gqi5-mtAEQ after 90 mins in presence of L-15 medium by liquid scintillation counting; type: cell-based
[9] = target: T4, Neuropeptide Y receptor type 5 (Homo sapiens, UniProt Q15761); assay: Displacement of [3H]propionyl-pNPY from human NPY Y5 receptor expressed in human HEC1b cells after 120 mins by liquid scintillation counting; type: cell-based
T4 sequence (Q15761 whole entry): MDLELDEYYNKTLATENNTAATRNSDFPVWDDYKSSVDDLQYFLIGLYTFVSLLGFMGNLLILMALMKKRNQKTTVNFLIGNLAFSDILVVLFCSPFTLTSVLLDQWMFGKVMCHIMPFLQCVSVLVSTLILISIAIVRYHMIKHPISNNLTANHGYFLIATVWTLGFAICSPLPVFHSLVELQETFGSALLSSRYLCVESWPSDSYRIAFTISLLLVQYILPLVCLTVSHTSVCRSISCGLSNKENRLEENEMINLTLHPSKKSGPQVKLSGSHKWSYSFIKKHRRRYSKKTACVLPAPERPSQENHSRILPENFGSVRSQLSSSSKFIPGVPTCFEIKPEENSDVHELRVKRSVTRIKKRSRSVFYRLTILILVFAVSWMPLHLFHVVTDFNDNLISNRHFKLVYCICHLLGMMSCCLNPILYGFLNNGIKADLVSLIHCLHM
Outline: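 Adherent HEC-1B-hY5 cells in buffer II with 1% BSA and 0.1 mg/mL bacitracin at 22 °C. […] Incubation was 120 min, followed by ice-cold washes, lysis and scintillation counting.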

[10] = target: T1, Neuropeptide Y receptor type 4; assay: Displacement of [3H]18 from human NPY Y4 receptor expressed in CHO cells co-expressing Gqi5-mtAEQ after 90 mins by liquid scintillation counting; type: cell-based; settings: cho

T1 sequence (P50391 whole entry): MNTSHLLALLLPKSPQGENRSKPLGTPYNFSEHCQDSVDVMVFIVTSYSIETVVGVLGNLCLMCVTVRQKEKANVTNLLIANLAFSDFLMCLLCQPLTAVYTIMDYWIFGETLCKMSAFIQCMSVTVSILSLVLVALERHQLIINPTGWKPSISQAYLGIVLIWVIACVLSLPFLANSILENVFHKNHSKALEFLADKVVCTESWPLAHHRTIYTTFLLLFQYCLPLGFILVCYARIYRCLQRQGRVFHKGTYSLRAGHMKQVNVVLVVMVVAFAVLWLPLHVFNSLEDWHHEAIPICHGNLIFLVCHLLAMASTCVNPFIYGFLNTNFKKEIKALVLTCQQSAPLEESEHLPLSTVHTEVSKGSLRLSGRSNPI

| EC50 [1] | Intrinsic activity [2] | EC50 [3] | Intrinsic activity [4] | Ki [5] | Ki [6] | Ki [7] | Ki [8] | Ki [9] | EC50 ([1]; cho) | EC50 ([3]; hek293) | Ki ([7]; cho) | Ki [10] | Compound |
| --- | --- | --- | --- | --- | --- | --- | --- | --- | --- | --- | --- | --- | --- |
| 18 nM | 0.78 | 19 nM | 1.07 | 930 nM | 950 nM | 2.3 nM | 17 nM | 2100 nM | – | – | – | – | CC(C)C[C@H](NC(=O)[C@H](CCCNC(=N)N)NC(=O)[C@H](Cc1ccc(O)cc1)NC(=O)[C@@H](N)CCCC[C@H](N)C(=O)N[C@@H](Cc1ccc(O)cc1)C(=O)N[C@@H](CCCNC(=N)N)C(=O)N[C@@H](CC(C)C)C(=O)N[C@@H](CCCNC(=N)N)C(=O)N[C@@H](Cc1ccc(O)cc1)C(N)=O)C(=O)N[C@@H](CCCNC(=N)N)C(=O)N[C@@H](Cc1ccc(O)cc1)C(N)=O |
| 290 nM | 0.85 | 160 nM | 0.98 | 1400 nM | > 3000 nM | 12 nM | – | 220 nM | – | – | – | – | CC(C)C[C@H](NC(=O)[C@H](C)NC(=O)[C@H](Cc1ccc(O)cc1)NC(=O)CCCCCCC(=O)N[C@@H](Cc1ccc(O)cc1)C(=O)N[C@@H](CCCNC(=N)N)C(=O)N[C@@H](CC(C)C)C(=O)N[C@@H](CCCNC(=N)N)C(=O)N[C@@H](Cc1ccc(O)cc1)C(N)=O)C(=O)N[C@@H](CCCNC(=N)N)C(=O)N[C@@H](Cc1ccc(O)cc1)C(N)=O (I: YALRY-NH2 / II: YRLRY-NH2; linker I:N-II:N via Suberoyl) |
| – | – | > 3000 nM | – | > 10000 nM | > 10000 nM | > 3000 nM | – | > 10000 nM | – | – | – | – | CC(C)C[C@H](NC(=O)[C@H](CCCNC(=N)N)NC(=O)[C@H](Cc1ccc(O)cc1)NC(=O)CCCCCCC(=O)N[C@@H](Cc1ccc(O)cc1)C(=O)N[C@@H](CCCNC(=N)N)C(=O)N[C@@H](CC(C)C)C(=O)N[C@@H](C)C(=O)N[C@@H](Cc1ccc(O)cc1)C(N)=O)C(=O)N[C@@H](C)C(=O)N[C@@H](Cc1ccc(O)cc1)C(N)=O (I: YRLAY-NH2 / II: YRLAY-NH2; linker I:N-II:N via Suberoyl) |
| – | – | – | – | – | – | – | – | – | 8.5 nM | 5.5 nM | 1.6 nM | 1.3 nM | CC[C@H](C)[C@H](N)C(=O)N[C@H]1CCC(=O)NC[C@@H](C(=O)N[C@@H](Cc2ccc(O)cc2)C(=O)N[C@@H](CCCN=C(N)N)C(=O)N[C@@H](CC(C)C)C(=O)N[C@@H](CCCN=C(N)N)C(=O)N[C@@H](Cc2ccc(O)cc2)C(N)=O)NC(=O)[C@@H]2CCCN2C(=O)[C@@H](NC(=O)[C@@H](N)[C@@H](C)CC)CCC(=O)NC[C@@H](C(=O)N[C@@H](Cc2ccc(O)cc2)C(=O)N[C@@H](CCCN=C(N)N)C(=O)N[C@@H](CC(C)C)C(=O)N[C@@H](CCCN=C(N)N)C(=O)N[C@@H](Cc2ccc(O)cc2)C(N)=O)NC(=O)[C@@H]2CCCN2C1=O |
| – | – | – | – | – | – | 1.06 nM | – | – | – | – | – | – | CC(C)C[C@H](NC(=O)[C@H](CCCNC(=N)N)NC(=O)[C@H](Cc1ccc(O)cc1)NC(=O)C(N)CCCCC(N)C(=O)N[C@@H](Cc1ccc(O)cc1)C(=O)N[C@@H](CCCNC(=N)N)C(=O)N[C@@H](CC(C)C)C(=O)N[C@@H](CCCNC(=N)N)C(=O)N[C@@H](Cc1ccc(O)cc1)C(N)=O)C(=O)N[C@@H](CCCNC(=N)N)C(=O)N[C@@H](Cc1ccc(O)cc1)C(N)=O (some centres not stated) |
